# Assay results pooled from the literature.
# Lines come from different studies, so protocols differ.
# ABL1 non-phosphorylated: Tyrosine-protein kinase ABL1, non-phosphorylated (ABL1, Homo sapiens, UniProt P00519)
# ABL1 F317L non-phosphorylated: Tyrosine-protein kinase ABL1, non-phosphorylated (ABL1, Homo sapiens, UniProt P00519, F317L)
# ABL1 T315I phosphorylated: Tyrosine-protein kinase ABL1, phosphorylated (ABL1, Homo sapiens, UniProt P00519, T315I)
# ABL1 M351T: Tyrosine-protein kinase ABL1 (ABL1, Homo sapiens, UniProt P00519, M351T)
# ABL1 Y253F: Tyrosine-protein kinase ABL1 (ABL1, Homo sapiens, UniProt P00519, Y253F)
# ABL1 Y253F phosphorylated: Tyrosine-protein kinase ABL1, phosphorylated (ABL1, Homo sapiens, UniProt P00519, Y253F)
# ABL1 phosphorylated: Tyrosine-protein kinase ABL1, phosphorylated (ABL1, Homo sapiens, UniProt P00519)
# ABL1 Q252H phosphorylated: Tyrosine-protein kinase ABL1, phosphorylated (ABL1, Homo sapiens, UniProt P00519, Q252H)
# ABL1 F317I phosphorylated: Tyrosine-protein kinase ABL1, phosphorylated (ABL1, Homo sapiens, UniProt P00519, F317I)
# ABL1 F317I non-phosphorylated: Tyrosine-protein kinase ABL1, non-phosphorylated (ABL1, Homo sapiens, UniProt P00519, F317I)
SMILES,target,observed,technique,tested at,remaining binding
N[C@H]1CCN(c2nccc(-c3cnn4ncccc34)n2)C1,ABL1 non-phosphorylated,binding,,1 µM,91%
O=C(NCCCN1CCOCC1)c1ccc(Nc2nccc(-c3cc4ccccc4s3)n2)cc1,ABL1 F317L non-phosphorylated,binding,competition with immobilised ligand,1 µM,90%
N#Cc1ccccc1CSc1nnc2c(n1)[nH]c1ccccc12,ABL1 T315I phosphorylated,binding,competition with immobilised ligand,10 µM,92%
COc1cnc(Nc2cccc(S(N)(=O)=O)c2)nc1N1CCN(c2ccccc2)CC1,ABL1 non-phosphorylated,binding,competition with immobilised ligand,1 µM,70%
C[C@@H]1CCN(c2nccc(-c3cnn4ncccc34)n2)C1,ABL1 M351T,binding,,1 µM,100%
COc1cnc(Nc2cccc(S(N)(=O)=O)c2)nc1N1CCN(c2ccccc2)C(=O)C1,ABL1 T315I phosphorylated,binding,competition with immobilised ligand,1 µM,77%
O=C(c1ccc(Nc2ncc(Cl)c(-c3cc4ccccc4s3)n2)cc1)N1CCC(N2CCCC2)CC1,"Tyrosine-protein kinase ABL1, non-phosphorylated (ABL1, Homo sapiens, UniProt P00519, H396P)",binding,competition with immobilised ligand,1 µM,1.8%
CN(C)c1nccc(-c2cnc3ncccn23)n1,"Tyrosine-protein kinase ABL1 (ABL1, Homo sapiens, UniProt P00519, Q252H)",binding,,1 µM,72%
Nc1ncc2c(n1)-c1c([nH]c3ccc(C#CC4CC4)cc13)CCCC2,ABL1 non-phosphorylated,binding,competition with immobilised ligand,1 µM,95%
c1cnn2ncc(-c3ccnc(N4CCC45COC5)n3)c2c1,ABL1 non-phosphorylated,binding,,1 µM,68%
CC(=O)N1CCC(c2ccc(C(=O)NC(=N)N)cc2C(F)(F)F)CC1,ABL1 T315I phosphorylated,cell-free assay,competition with immobilised ligand,1 µM,95%
O=C(NCCCN1CCOCC1)c1ccc(Nc2ncc(Cl)c(-c3ccc(Cl)s3)n2)cc1,"Tyrosine-protein kinase ABL1, phosphorylated (ABL1, Homo sapiens, UniProt P00519, E255K)",binding,competition with immobilised ligand,1 µM,37%
F[C@@H]1CCN(c2nccc(-c3cnn4ncccc34)n2)C1,ABL1 Y253F,binding,,1 µM,90%
COc1ncc2cc3ccccc3nc2c1C#N,ABL1 Y253F phosphorylated,cell-free assay,competition with immobilised ligand,5 µM,92%
CN(C)c1nccc(-c2cnn3ncccc23)n1,ABL1 Y253F,binding,,1 µM,86%
COc1ccc2c(O[C@@H]3C[C@H]4C(=O)N[C@]5(C(=O)O)CC5/C=C\CCCCC[C@H](NC(=O)OC5CCCC5)C(=O)N4C3)cc(-c3csc(NC(=O)C(C)C)n3)nc2c1C (stereo partly drawn),ABL1 phosphorylated,cell-free assay,competition with immobilised ligand,1 µM,93%
C=CC(=O)N1CCC(C(=O)NCC(=O)N2CCN(c3nc(-c4cnc(N)nc4C(F)F)nc(N4CCOCC4)n3)CC2)CC1,ABL1 non-phosphorylated,binding,competition with immobilised ligand,1 µM,80%
O=C(c1ccc(Nc2ncc(Cl)c(-c3ccc(Cl)s3)n2)cc1)N1CCC(N2CCCC2)CC1,ABL1 non-phosphorylated,binding,competition with immobilised ligand,1 µM,4.3%
COc1cc(-c2cn(C3CCc4c(F)cccc4N(CC(F)(F)F)C3=O)nn2)ccc1-n1cnc(C)c1 (stereo not drawn),ABL1 Q252H phosphorylated,cell-free assay,competition with immobilised ligand,1 µM,100%
CCN1CCN(Cc2ccc(C(=O)Nc3ccc(C)c(Oc4ccc5c(c4)CC(=O)N5)c3)cc2C(F)(F)F)CC1,ABL1 F317I phosphorylated,binding,competition with immobilised ligand,1 µM,24%
CN(c1nccc(-c2cnn3ncccc23)n1)C1CC1,"Tyrosine-protein kinase ABL1 (ABL1, Homo sapiens, UniProt P00519, T315I)",binding,,1 µM,100%
Cc1cnc(Nc2ccc(C(=O)N3CCC(N4CCCC4)CC3)cc2)nc1-c1cc2ccccc2s1,ABL1 F317I non-phosphorylated,binding,competition with immobilised ligand,1 µM,100%
COc1cc(-c2cn(C3CCc4ccccc4N(CC(F)(F)F)C3=O)nn2)ccc1-n1ccc(C)n1 (stereo not drawn),ABL1 Y253F phosphorylated,cell-free assay,competition with immobilised ligand,1 µM,87%
O=C(Nc1c[nH]nc1C(=O)NC1CCNCC1)c1cc(F)cc(F)c1,ABL1 F317I phosphorylated,binding,competition with immobilised ligand,1 µM,85%
N#Cc1ccc(Nc2ccc3[nH]c(=O)[nH]c3c2)c(Cl)c1,ABL1 T315I phosphorylated,cell-free assay,competition with immobilised ligand,1 µM,93%
O=C(NCC1CCOCC1)c1n[nH]cc1NC(=O)c1c(F)cccc1F,"Tyrosine-protein kinase ABL1, phosphorylated (ABL1, Homo sapiens, UniProt P00519, H396P)",binding,competition with immobilised ligand,1 µM,93%
CNC(=O)[C@@H]1CC[C@@H](n2c(-c3ccc4cnccc4c3)nc3ccc(C(=O)NCc4cccc(C(N)=O)c4)cc32)C1,ABL1 non-phosphorylated,binding,competition with immobilised ligand,1 µM,69%
CN1CCN(c2ccc(Nc3nccc(-c4ccccc4)n3)cc2C(F)(F)F)CC1,ABL1 Y253F,binding,,10 µM,16%
C[C@@H]1CN(c2cc(-c3nn(C)c4ccc(OC5(C)CC5)cc34)ncn2)C[C@H](C)O1,ABL1 F317I phosphorylated,binding,,1 µM,75%
C[C@@H](c1ccc(-n2cnc3c(N)ncnc32)cc1)N1CCc2nn(C)c(Cc3ccccc3)c2C1=O,ABL1 Y253F phosphorylated,binding,competition with immobilised ligand,0.1 µM,47%
COC(=O)Nc1nc2ccc(C(=O)c3ccccc3)cc2[nH]1,ABL1 T315I phosphorylated,cell-free assay,competition with immobilised ligand,10 µM,3.2%
CC1=C(C#N)C(c2ccc3c(c2)c(NC(=O)c2ccccc2C)nn3C)C(C#N)=C(C)N1,ABL1 F317I non-phosphorylated,binding,competition with immobilised ligand,1 µM,100%
c1cncc(-c2cccc(Nc3nccc(NC4CCCCC4)n3)c2)c1,ABL1 Q252H phosphorylated,binding,competition with immobilised ligand,10 µM,24%
CSc1cccnc1N1CCN(Cc2nc3ccccc3[nH]2)CC1,ABL1 F317L non-phosphorylated,cell-free assay,competition with immobilised ligand,1 µM,100%
Cc1cnn2ncc(-c3ccnc(N(C)C)n3)c2c1,ABL1 M351T,binding,,1 µM,91%
O=C(c1ccc(Nc2nccc(-c3cc4ccccc4s3)n2)cc1)N1CCC(N2CCCC2)CC1,ABL1 phosphorylated,binding,competition with immobilised ligand,1 µM,21%
